# Assay results: PMC5909786 (Drug Design, Development and Therapy, 2018)
# What was measured:
# [1] = test system: Raji cells; test: In vitro cytotoxicity; type: cell-based, human; conditions: Raji cells versus Raji/VCR cells, MTT, 72 hours
# [2] = In vivo tissue distribution; set-up: species or system Raji/VCR cell bearing BALB/c nude mice; conditions: 10 mg/kg of VCR intravenous
# [3] = test system: Raji/VCR cell bearing BALB/c nude mice; test: In vivo antitumor activity; conditions: 10 mg/kg of VCR intravenously twice a week for 3 weeks, n=6
# [4] = Systemic toxicity; type: in vivo, BALB/c nude mice; conditions: tumor-bearing mice, after 3 weeks of administration
# Method in brief: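 BALB/c nude mice (4–6 weeks, 18–22 g) carried subcutaneous right-flank xenografts of vincristine-resistant Raji cells (5×10^7 cells in 100 μL PBS). Mice were randomised into groups of six and dosed intravenously twice a week for 3 weeks with PBS control or test formulations (10 mg/kg drug). Body weight was recorded as a systemic toxicity read-out.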
smiles,measurement,setting,value
"CC[C@]1(O)C[C@H]2CN(CCc3c([nH]c4ccccc34)[C@@](C(=O)OC)(c3cc4c(cc3OC)N(C=O)[C@H]3[C@@](O)(C(=O)OC)[C@H](OC(C)=O)[C@]5(CC)C=CCN6CC[C@]43[C@@H]65)C2)C1 [Free VCR, vincristine]",In vitro cytotoxicity (in words),[1],higher cytotoxicity in Raji cells than Raji/VCR cells
same,Drug distribution over time (in words),[2],rapidly reached a high level during the first few hours and reduced over time
same,Tumor volume / tumor growth (in words),[3],not statistically different from the negative control
same,Body weight (in words),[4],reduction in body weight
